Assay results: ChEMBL document CHEMBL1255509, “Structure-activity relationship of boronic acid derivatives of tyropeptin: proteasome inhibitors” (Bioorg Med Chem Lett, 2010)

Assays:
[1] = Cytotoxicity against human RPMI8226 cells; type: cell-based; conditions: RPMI-8226
[2] = Inhibition of chymotrypsin like activity of partially purified human proteasome; type: subcellular
Summary of the method: (§1)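 Purified 20S proteasome isolated from human erythrocytes served as the enzyme source. Inhibition is reported as IC50.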

[3] = Inhibition of caspase like activity of partially purified human proteasome; type: subcellular; summary of the method: as §1
[4] = Inhibition of trypsin like activity of partially purified human proteasome; type: subcellular; summary of the method: as §1

Row | Compound | IC50 [2] [nM] | IC50 [3] [nM] | IC50 [4] [nM] | IC50 [1] [nM]
1 | COc1ccc(C[C@H](NC(=O)[C@@H](NC(=O)[C@H](Cc2ccc(OC)cc2)NC(=O)Cc2ccc3ccccc3c2)C(C)C)B(O)O)cc1 | 22 | 29000 | 12000 | 170
2 | COc1ccc(C[C@H](NC(=O)[C@@H](NC(=O)[C@H](Cc2ccc(OC)cc2)NC(=O)Cc2cccc(Oc3ccccc3)c2)C(C)C)B(O)O)cc1 | 4.1 | 29000 | 1100 | 190
3 | COc1ccc(C[C@H](NC(=O)[C@@H](NC(=O)[C@H](Cc2ccc(OC)cc2)NC(=O)c2nccc3ccccc23)C(C)C)B(O)O)cc1 | 41 | 19000 | 10000 | 34
4 | COc1ccc(C[C@H](NC(=O)[C@@H](NC(=O)[C@H](Cc2ccc(OC)cc2)NC(=O)c2cc3ccccc3cn2)C(C)C)B(O)O)cc1 | 59 | 11000 | 9000 | 93
5 | COc1ccc(C[C@H](NC(=O)[C@@H](NC(=O)[C@H](Cc2ccc(OC)cc2)NC(=O)c2ccc3cnccc3c2)C(C)C)B(O)O)cc1 | 380 | > 40000 | > 40000 | 260
6 | COc1ccc(C[C@H](NC(=O)[C@@H](NC(=O)[C@H](Cc2ccc(OC)cc2)NC(=O)Cc2ccc3ccccc3n2)C(C)C)B(O)O)cc1 | 100 | 16000 | 5400 | 73
7 | COc1ccc(C[C@H](NC(=O)[C@@H](NC(=O)[C@H](Cc2ccc(OC)cc2)NC(=O)c2cnc3ccccc3c2)C(C)C)B(O)O)cc1 | 56 | 32000 | 10000 | 54
8 | COc1ccc(C[C@H](NC(=O)[C@@H](NC(=O)[C@H](Cc2ccc(OC)cc2)NC(=O)c2ccnc3ccccc23)C(C)C)B(O)O)cc1 | 49 | 24000 | 8600 | 49
9 | COc1ccc(C[C@H](NC(=O)[C@@H](NC(=O)[C@H](Cc2ccc(OC)cc2)NC(=O)c2cccc3cccnc23)C(C)C)B(O)O)cc1 | 93 | 16000 | 18000 | 56
10 | COc1ccc(C[C@H](NC(=O)[C@@H](NC(=O)[C@H](Cc2ccc(OC)cc2)NC(=O)c2cccnc2)C(C)C)B(O)O)cc1 | 500 | > 40000 | > 40000 | 870
11 | COc1ccc(C[C@H](NC(=O)[C@@H](NC(=O)[C@H](Cc2ccc(OC)cc2)NC(=O)c2ccncc2)C(C)C)B(O)O)cc1 | 2300 | > 40000 | > 40000 | 870
12 | COc1ccc(C[C@H](NC(=O)[C@@H](NC(=O)[C@H](Cc2ccc(OC)cc2)NC(=O)c2ncccc2C)C(C)C)B(O)O)cc1 | 85 | > 40000 | 20000 | 14
13 | COc1ccc(C[C@H](NC(=O)[C@@H](NC(=O)[C@H](Cc2ccc(OC)cc2)NC(=O)c2ccc(C)cn2)C(C)C)B(O)O)cc1 | 120 | 30000 | 14000 | 14
14 | COc1ccc(C[C@H](NC(=O)[C@@H](NC(=O)[C@H](Cc2ccc(OC)cc2)NC(=O)c2cccc(C)n2)C(C)C)B(O)O)cc1 | 88 | 30000 | 17000 | 14
15 | COc1ccc(C[C@H](NC(=O)[C@@H](NC(=O)[C@H](Cc2ccc(OC)cc2)NC(=O)c2cccc(F)n2)C(C)C)B(O)O)cc1 | 110 | 27000 | 20000 | 15
16 | COc1ccc(C[C@H](NC(=O)[C@@H](NC(=O)[C@H](Cc2ccc(OC)cc2)NC(=O)c2ncccc2Cl)C(C)C)B(O)O)cc1 | 83 | 20000 | 20000 | 9.7
17 | COc1ccc(C[C@H](NC(=O)[C@@H](NC(=O)[C@H](Cc2ccc(OC)cc2)NC(=O)c2cccc(Cl)n2)C(C)C)B(O)O)cc1 | 100 | 23000 | 10000 | 29
18 | COc1ccc(C[C@H](NC(=O)[C@@H](NC(=O)[C@H](Cc2ccc(OC)cc2)NC(=O)c2nc(Cl)ccc2Cl)C(C)C)B(O)O)cc1 | 53 | 26000 | 13000 | 14
19 | COc1ccc(C[C@H](NC(=O)[C@@H](NC(=O)[C@H](Cc2ccc(OC)cc2)NC(=O)c2ncccc2Br)C(C)C)B(O)O)cc1 | 61 | 20000 | 17000 | 13
20 | COc1ccc(C[C@H](NC(=O)[C@@H](NC(=O)[C@H](Cc2ccc(OC)cc2)NC(=O)c2cccc(Br)n2)C(C)C)B(O)O)cc1 | 92 | 27000 | 14000 | 44
21 | COc1ccc(C[C@H](NC(=O)[C@@H](NC(=O)[C@H](Cc2ccc(OC)cc2)NC(=O)c2ncccc2O)C(C)C)B(O)O)cc1 | 390 | 29000 | > 40000 | 52
22 | COc1ccc(C[C@H](NC(=O)[C@@H](NC(=O)[C@H](Cc2ccc(OC)cc2)NC(=O)c2cccc(O)n2)C(C)C)B(O)O)cc1 | 240 | 26000 | 21000 | 340
23 | COc1ccc(C[C@H](NC(=O)[C@@H](NC(=O)[C@H](Cc2ccc(OC)cc2)NC(=O)c2ncccc2OC)C(C)C)B(O)O)cc1 | 130 | 26000 | 31000 | 41
24 | COc1ccc(C[C@H](NC(=O)[C@@H](NC(=O)[C@H](Cc2ccc(OC)cc2)NC(=O)c2ccc(OC)cn2)C(C)C)B(O)O)cc1 | 94 | 21000 | 14000 | 13
25 | COc1ccc(C[C@H](NC(=O)[C@@H](NC(=O)[C@H](Cc2ccc(OC)cc2)NC(=O)c2cccc(OC)n2)C(C)C)B(O)O)cc1 | 59 | 35000 | 21000 | 51
26 | COc1ccc(C[C@H](NC(=O)CNC(=O)[C@H](Cc2ccc(OC)cc2)NC(=O)c2ccccn2)B(O)O)cc1 | 260 | 34000 | > 40000 | 24
27 | COc1ccc(C[C@H](NC(=O)[C@H](C)NC(=O)[C@H](Cc2ccc(OC)cc2)NC(=O)c2ccccn2)B(O)O)cc1 | 110 | > 40000 | > 40000 | 57
28 | COc1ccc(C[C@H](NC(=O)[C@@H](NC(=O)[C@H](Cc2ccc(OC)cc2)NC(=O)Cc2cccc3ccccc23)C(C)C)B(O)O)cc1 | 19 | 39000 | > 40000 | 28
29 | CC(C)C[C@H](NC(=O)[C@H](Cc1ccccc1)NC(=O)c1cnccn1)B(O)O [BORTEZOMIB] | 39 | 750 | > 40000 | 8.8

Now from value to compound, other results behind:

Row | IC50 [2] [nM] | IC50 [3] [nM] | IC50 [4] [nM] | Compound | IC50 [1] [nM]
30 | 88 | 21000 | 15000 | COc1ccc(C[C@H](NC(=O)[C@@H](NC(=O)[C@H](Cc2ccc(OC)cc2)NC(=O)c2cc(Cl)ccn2)C(C)C)B(O)O)cc1 | 39
31 | 240 | 33000 | 19000 | COc1ccc(C[C@H](NC(=O)[C@@H](NC(=O)[C@H](Cc2ccc(OC)cc2)NC(=O)c2cnccn2)C(C)C)B(O)O)cc1 | 17
32 | 230 | 23000 | 40000 | COc1ccc(C[C@H](NC(=O)[C@@H](NC(=O)[C@H](Cc2ccc(OC)cc2)NC(=O)c2ccccn2)C(C)C)B(O)O)cc1 | 13
33 | 140 | 30000 | 20000 | COc1ccc(C[C@H](NC(=O)[C@@H](NC(=O)[C@H](Cc2ccc(OC)cc2)NC(=O)c2cc(C)ccn2)C(C)C)B(O)O)cc1 | 14
34 | 140 | 25000 | 24000 | COc1ccc(C[C@H](NC(=O)[C@@H](NC(=O)[C@H](Cc2ccc(OC)cc2)NC(=O)c2ncccc2F)C(C)C)B(O)O)cc1 | 4.9
35 | 81 | 30000 | 14000 | COc1ccc(C[C@H](NC(=O)[C@@H](NC(=O)[C@H](Cc2ccc(OC)cc2)NC(=O)c2ccc(F)cn2)C(C)C)B(O)O)cc1 | 19
36 | 83 | 16000 | 15000 | COc1ccc(C[C@H](NC(=O)[C@@H](NC(=O)[C@H](Cc2ccc(OC)cc2)NC(=O)c2ccc(Cl)cn2)C(C)C)B(O)O)cc1 | 39
37 | 95 | 17000 | 14000 | COc1ccc(C[C@H](NC(=O)[C@@H](NC(=O)[C@H](Cc2ccc(OC)cc2)NC(=O)c2cc(Br)ccn2)C(C)C)B(O)O)cc1 | 47
38 | 93 | 24000 | 14000 | COc1ccc(C[C@H](NC(=O)[C@@H](NC(=O)[C@H](Cc2ccc(OC)cc2)NC(=O)c2ccc(Br)cn2)C(C)C)B(O)O)cc1 | 46
39 | 150 | 25000 | 20000 | COc1ccc(C[C@H](NC(=O)[C@@H](NC(=O)[C@H](Cc2ccc(OC)cc2)NC(=O)c2cc(C(F)(F)F)ccn2)C(C)C)B(O)O)cc1 | 53
40 | 110 | 28000 | 19000 | COc1ccc(C[C@H](NC(=O)[C@@H](NC(=O)[C@H](Cc2ccc(OC)cc2)NC(=O)c2ccc(C(F)(F)F)cn2)C(C)C)B(O)O)cc1 | 47
41 | 87 | 20000 | 16000 | COc1ccc(C[C@H](NC(=O)[C@@H](NC(=O)[C@H](Cc2ccc(OC)cc2)NC(=O)c2cc(OC)ccn2)C(C)C)B(O)O)cc1 | 13
42 | 190 | 34000 | 19000 | COc1ccc(C[C@H](NC(=O)[C@@H](NC(=O)[C@H](Cc2ccc(OC)cc2)NC(=O)c2cc([N+](=O)[O-])ccn2)C(C)C)B(O)O)cc1 | 48
43 | 110 | 21000 | 15000 | COc1ccc(C[C@H](NC(=O)[C@@H](NC(=O)[C@H](Cc2ccc(OC)cc2)NC(=O)c2cc(N(C)C)ccn2)C(C)C)B(O)O)cc1 | 44
